Article PMC3983348 (Journal of Medicinal Chemistry, 2014)
Like-named read-outs stand apart in the source and are kept apart here.

Tests used:
recombinant Top1 = target: T1, recombinant Top1 (Homo sapiens, UniProt P11387); assay: Top1-mediated DNA cleavage assay; assay type: biochemical; details: compound-induced DNA cleavage, score based on the activity of 1 μM camptothecin
T1 sequence (P11387 1-765): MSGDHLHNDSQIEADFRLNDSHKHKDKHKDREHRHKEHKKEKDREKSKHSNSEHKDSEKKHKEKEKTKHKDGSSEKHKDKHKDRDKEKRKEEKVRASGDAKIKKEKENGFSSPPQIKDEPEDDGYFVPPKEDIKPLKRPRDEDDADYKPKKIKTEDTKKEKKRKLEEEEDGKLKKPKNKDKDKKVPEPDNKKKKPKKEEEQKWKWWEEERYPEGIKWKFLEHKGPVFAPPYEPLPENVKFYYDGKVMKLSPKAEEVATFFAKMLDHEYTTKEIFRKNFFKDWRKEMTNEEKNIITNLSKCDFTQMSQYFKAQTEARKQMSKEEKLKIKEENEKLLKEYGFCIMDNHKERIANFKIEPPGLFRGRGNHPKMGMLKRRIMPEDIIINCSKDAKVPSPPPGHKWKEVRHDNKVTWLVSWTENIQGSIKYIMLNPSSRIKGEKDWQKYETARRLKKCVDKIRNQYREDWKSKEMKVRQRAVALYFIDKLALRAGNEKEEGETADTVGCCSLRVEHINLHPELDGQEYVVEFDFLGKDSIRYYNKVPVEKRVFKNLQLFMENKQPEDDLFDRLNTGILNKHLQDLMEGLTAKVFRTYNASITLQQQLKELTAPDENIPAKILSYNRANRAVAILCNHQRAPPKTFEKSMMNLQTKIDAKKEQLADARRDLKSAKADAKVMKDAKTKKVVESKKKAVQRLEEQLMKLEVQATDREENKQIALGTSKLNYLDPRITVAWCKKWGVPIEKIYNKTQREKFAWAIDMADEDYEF

[1] = test system: panel of 60 different human cancer cell lines; assay: NCI-60 five-dose assay, mean graph midpoint; assay type: cell-based; details: mean graph midpoint of growth inhibition, five-dose assay 10^–8 to 10^–4 M
recombinant TDP1 = recombinant TDP1 (Homo sapiens, UniProt Q9NUW8); assay: Gel-based assay measuring the inhibition of recombinant TDP1; assay type: biochemical
How it was run: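 Gel assay: a 5′-[32P]-labeled single-stranded DNA oligonucleotide with a 3′-phosphotyrosine (N14Y) was incubated with 5 pM recombinant TDP1 and test compound for 15 min at room temperature. Samples were run on 16% denaturing PAGE and quantified by phosphorimager densitometry.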

renal, SN12C = assay: NCI-60 five-dose assay, SN12C; assay type: cell-based; details: Homo sapiens, read-out: cytotoxicity GI50, renal, SN12C
How it was run: (§1)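 Run in the National Cancer Institute's NCI-60 human cancer cell panel. Test compounds were first screened in a one-dose assay at 10–5 M, reading growth percent relative to vehicle-treated control.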

melanoma, UACC-62 = assay: NCI-60 five-dose assay, UACC-62; assay type: cell-based; details: Homo sapiens, UACC-62, read-out: cytotoxicity GI50, melanoma, UACC-62
How it was run: as §1

[2] = read-out: TDP1 inhibition, score according to IC50

Sequence of recombinant TDP1 (Q9NUW8 whole entry): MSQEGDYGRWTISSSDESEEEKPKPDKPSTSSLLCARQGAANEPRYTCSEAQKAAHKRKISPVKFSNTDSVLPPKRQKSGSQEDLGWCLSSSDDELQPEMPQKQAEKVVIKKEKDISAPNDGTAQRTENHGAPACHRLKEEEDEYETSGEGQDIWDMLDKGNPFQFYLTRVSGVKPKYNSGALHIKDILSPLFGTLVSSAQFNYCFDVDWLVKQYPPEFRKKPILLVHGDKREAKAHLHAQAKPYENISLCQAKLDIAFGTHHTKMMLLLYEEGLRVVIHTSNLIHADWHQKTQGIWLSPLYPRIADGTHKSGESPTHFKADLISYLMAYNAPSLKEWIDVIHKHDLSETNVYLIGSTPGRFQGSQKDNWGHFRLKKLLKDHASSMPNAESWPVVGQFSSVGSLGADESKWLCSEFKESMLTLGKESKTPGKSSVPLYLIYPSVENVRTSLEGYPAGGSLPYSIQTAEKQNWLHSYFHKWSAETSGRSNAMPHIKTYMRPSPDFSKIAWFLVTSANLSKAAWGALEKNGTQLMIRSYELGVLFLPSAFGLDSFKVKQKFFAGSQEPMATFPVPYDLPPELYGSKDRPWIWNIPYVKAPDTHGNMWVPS

COc1cc2c3c(n(CC(O)CO)c(=O)c2cc1OC)-c1cc2c(cc1C3=O)OCO2 (stereo not drawn) [Compound 52, (2′RS)-5,6-Dihydro-6-(2′,3′-dihydroxypropyl)-2,3-dimethoxy-8,9-methylenedioxy-5,11-dioxo-11H-indeno[1,2-c]isoquinoline]
Top1 cleavage (recombinant Top1): ++++
MGM [1]: 0.065 ± 0.011 µM

O=C1c2ccccc2-c2c1c1ccc([N+](=O)[O-])cc1c(=O)n2C[C@@H](O)[C@H](O)[C@H](O)CO [Compound 65, (2′R,3′S,4′R)-5,6-Dihydro-6-(2′,3′,4′,5′-tetrahydroxypentyl)-3-nitro-5,11-dioxo-11H-indeno[1,2-c]isoquinoline]
Top1 cleavage (recombinant Top1): ++++
IC50 (recombinant TDP1; [2]): 37 to 111 µM
GI50 (renal, SN12C): 2.69 µM
MGM [1]: 1.58 µM

O=C1c2ccccc2-c2c1c1ccc([N+](=O)[O-])cc1c(=O)n2C[C@H](O)[C@@H](O)[C@H](O)CO [Compound 68, (2′S,3′R,4′R)-5,6-Dihydro-6-(2′,3′,4′,5′-tetrahydroxypentyl)-3-nitro-5,11-dioxo-11H-indeno[1,2-c]isoquinoline]
Top1 cleavage (recombinant Top1): ++++(+)
IC50 (recombinant TDP1; [2]): 37 to 111 µM
MGM [1]: 0.372 ± 0.024 µM

COc1cc2c3c(n(C[C@H](O)[C@@H](O)[C@H](O)[C@H](O)CO)c(=O)c2cc1OC)-c1cc2c(cc1C3=O)OCO2 [Compound 60, (2′S,3′R,4′R,5′R)-5,6-Dihydro-6-(2′,3′,4′,5′,6′-pentahydroxyhexyl)-2,3-dimethoxy-8,9-methylenedioxy-5,11-dioxo-11H-indeno[1,2-c]isoquinolone]
Top1 cleavage (recombinant Top1): +++ (+++, between 75% and 95% activity)

COc1cc2c3c(n(C[C@H](O)CO)c(=O)c2cc1OC)-c1cc2c(cc1C3=O)OCO2 [Compound 53, (2′S)-5,6-Dihydro-6-(2′,3′-dihydroxypropyl)-2,3-dimethoxy-8,9-methylenedioxy-5,11-dioxo-11H-indeno[1,2-c]isoquinoline]
Top1 cleavage (recombinant Top1): ++++
MGM [1]: 0.049 ± 0.003 µM

COc1cc2c3c(n(C[C@@H](O)[C@@H](O)[C@H](O)CO)c(=O)c2cc1OC)-c1cc2c(cc1C3=O)OCO2 [Compound 57, (2′R,3′R,4′R)-5,6-Dihydro-6-(2′,3′,4′,5′-tetrahydroxypentyl)-2,3-dimethoxy-8,9-methylenedioxy-5,11-dioxo-11H-indeno[1,2-c]isoquinoline]
Top1 cleavage (recombinant Top1): ++++
MGM [1]: 2.94 ± 0.52 µM

COc1cc2c3c(n(C[C@H](O)[C@@H](O)[C@@H](O)[C@H](O)CO)c(=O)c2cc1OC)-c1cc2c(cc1C3=O)OCO2 [Compound 59, (2′S,3′R,4′S,5′R)-5,6-Dihydro-6-(2′,3′,4′,5′,6′-pentahydroxyhexyl)-2,3-dimethoxy-8,9-methylenedioxy-5,11-dioxo-11H-indeno[1,2-c]isoquinoline]
Top1 cleavage (recombinant Top1): ++ (++, between 50% and 75% activity)
IC50 (recombinant TDP1; [2]): 37 to 111 µM

O=C1c2ccccc2-c2c1c1ccc([N+](=O)[O-])cc1c(=O)n2C[C@@H](O)[C@@H](O)[C@H](O)CO [Compound 67, (2′R,3′R,4′R)-5,6-Dihydro-6-(2′,3′,4′,5′-tetrahydroxypentyl)-3-nitro-5,11-dioxo-11H-indeno[1,2-c]isoquinoline]
Top1 cleavage (recombinant Top1): ++++
IC50 (recombinant TDP1; [2]): 12 to 37 µM
MGM [1]: 1.66 µM

COc1cc2c3c(n(C[C@@H]4O[C@H](CO)[C@@H](O)[C@H](O)[C@H]4O)c(=O)c2cc1OC)-c1cc2c(cc1C3=O)OCO2 [Compound 62]
Top1 cleavage (recombinant Top1): ++ (++, between 50% and 75% activity)
IC50 (recombinant TDP1; read-out: TDP1 IC50): ≥ 12 µM
IC50 (recombinant TDP1; [2]): 37 to 111 µM

O=C1c2ccccc2-c2c1c1ccc([N+](=O)[O-])cc1c(=O)n2C[C@@H](O)CO [Compound 64, (2′R)-5,6-Dihydro-6-(2′,3′-dihydroxypropyl)-3-nitro-5,11-dioxo-11H-indeno[1,2-c]isoquinoline]
Top1 cleavage (recombinant Top1): +++ (+++, between 75% and 95% activity)
MGM [1]: 0.332 ± 0.022 µM

O=C1c2ccccc2-c2c1c1ccc([N+](=O)[O-])cc1c(=O)n2CC(O)CO (stereo not drawn) [Compound 63, (2′RS)-5,6-Dihydro-6-(2′,3′-dihydroxypropyl)-3-nitro-5,11-dioxo-11H-indeno[1,2-c]isoquinoline]
Top1 cleavage (recombinant Top1): +++ (+++, between 75% and 95% activity)
MGM [1]: 0.389 ± 0.013 µM

COc1cc2c3c(n(C[C@@H](O)[C@@H](O)[C@H](O)[C@H](O)CO)c(=O)c2cc1OC)-c1cc2c(cc1C3=O)OCO2 [Compound 61, (2′R,3′R,4′R,5′R)-5,6-Dihydro-6-(2′,3′,4′,5′,6′-pentahydroxyhexyl)-2,3-dimethoxy-8,9-methylenedioxy-5,11-dioxo-11H-indeno[1,2-c]isoquinoline]
Top1 cleavage (recombinant Top1): ++++

O=C1c2ccccc2-c2c1c1ccc([N+](=O)[O-])cc1c(=O)n2C[C@@H]1O[C@H](CO)[C@@H](O)[C@H](O)[C@H]1O [Compound 71]
Top1 cleavage (recombinant Top1): ++ (++, between 50% and 75% activity)
IC50 (recombinant TDP1): ≥ 12 µM
IC50 (recombinant TDP1; [2]): 12 to 37 µM

COc1cc2c3c(n(C[C@@H](O)[C@H](O)[C@H](O)CO)c(=O)c2cc1OC)-c1cc2c(cc1C3=O)OCO2 [Compound 55, (2′R,3′S,4′R)-5,6-Dihydro-6-(2′,3′,4′,5′-tetrahydroxypentyl)-2,3-dimethoxy-8,9-methylenedioxy-5,11-dioxo-11H-indeno[1,2-c]isoquinoline]
Top1 cleavage (recombinant Top1): +++ (+++, between 75% and 95% activity)
MGM [1]: 5.62 ± 0.18 µM

COc1cc2c3c(n(C[C@@H](O)CO)c(=O)c2cc1OC)-c1cc2c(cc1C3=O)OCO2 [Compound 54, (2′R)-5,6-Dihydro-6-(2′,3′-dihydroxypropyl)-2,3-dimethoxy-8,9-methylenedioxy-5,11-dioxo-11H-indeno[1,2-c]isoquinoline]
Top1 cleavage (recombinant Top1): ++++
GI50 (melanoma, UACC-62): 0.025 µM
MGM [1]: 0.166 ± 0.005 µM

COc1cc2c3c(n(C[C@H](O)[C@H](O)[C@H](O)CO)c(=O)c2cc1OC)-c1cc2c(cc1C3=O)OCO2 [Compound 56, (2′S,3′S,4′R)-5,6-Dihydro-6-(2′,3′,4′,5′-tetrahydroxypentyl)-2,3-dimethoxy-8,9-methylenedioxy-5,11-dioxo-11H-indeno[1,2-c]isoquinoline]
IC50 (recombinant TDP1; [2]): 37 to 111 µM
MGM [1]: 1.43 ± 0.44 µM

O=C1c2ccccc2-c2c1c1ccc([N+](=O)[O-])cc1c(=O)n2C[C@H](O)[C@H](O)[C@H](O)CO [Compound 66, (2′S,3′S,4′R)-5,6-Dihydro-6-(2′,3′,4′,5′-tetrahydroxypentyl)-3-nitro-5,11-dioxo-11H-indeno[1,2-c]isoquinoline]
Top1 cleavage (recombinant Top1): ++++(+)
MGM [1]: 0.508 ± 0.041 µM

O=C1c2ccccc2-c2c1c1ccc([N+](=O)[O-])cc1c(=O)n2C[C@@H](O)[C@@H](O)[C@H](O)[C@H](O)CO [Compound 70, (2′R,3′R,4′R,5′R)-5,6-Dihydro-6-(2′,3′,4′,5′,6′-pentahydroxyhexyl)-3-nitro-5,11-dioxo-11H-indeno[1,2-c]isoquinoline]
Top1 cleavage (recombinant Top1): ++++
IC50 (recombinant TDP1; [2]): 37 to 111 µM
MGM [1]: 16.6 µM
